Bioassay records as filed in PubChem.
T cruzi repl = T. cruzi replication inhibition; T. cruzi beta-gal in NIH3T3, luminescence, 90 h; inhibition, % (test concentration not listed); 1.4% of 300,000 active;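 active means mean inhibition across valid replicates above about 55%, limit read from the data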;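 further: signal also drops with host cell toxicity which is not excluded here; higher percent means less beta-gal luminescence so fewer parasites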
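Test system: β-gal T. cruzi (Tulahuen C4) inside NIH/3T3 cells / Quantity: 5,000 cells/well / Measured by: luminescence from GalScreen with 0.05% NP40, read after 60 min / Medium: DMEM plus 2% FBS / Measure: parasite load inhibition, % / Reagent: Tulahuen C4 trypomastigotes, 5000/well / Schedule: co-culture of at least 90 h after 3 h attachment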
L major viab = Leishmania major promastigote growth inhibition. 9% of 200,000 active. Leishmania major promastigotes, resazurin fluorescence viability. inhibition, % at 10 µM; in the data active means inhibition above about 50%;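 further: promastigotes grown with compound for 44 hours at 28 °C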
HSF1 inh = HSF1 inhibition | NIH3T3-HGL HSE-luciferase, MG132-induced, luminescence 8 h; active compounds read low | activity change, negative = inhibition, % at 7.5 µM (by protocol) | 0.77% of 300,000 active | AID 2098;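 active means more than half of replicate wells show activity change below -50%, luminescence cut by over half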;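 further: luciferase reports HSF-1 transcriptional activity via heat shock element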
HSF1 activator = increases HSF-1 driven luciferase reporter signal; NIH3T3-HGL HSF-1 luciferase reporter, MG132, 8 h; 100% = twice DMSO control signal; activation, % at 9 µM; 1.7% of 300,000 active;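 active means mean replicate activation of at least 50% with a set share of replicates each reaching 50%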
Hsp70 act = switches on Hsp70 transcription. HeLa Hsp70 promoter luciferase reporter, luminescence; scaled: vehicle 0, proteasome-inhibitor control 100%. activation, % at 10 µM. 0.04% of 200,000 active. AID 1203;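 active means activation above the mean across all tested compounds plus 3 SD, cutoff set per campaign, cut at about 5.5% in these data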
A number is an active result; 0 = inactive; ? = inconclusive; - = no result given. This is one part of a sample in which hits are shown more often than they occur.

SMILES	T cruzi repl	L major viab	HSF1 inh	HSF1 activator	Hsp70 act
O=C(CCSCCC(=O)Nc1ccccc1F)Nc1ccccc1F	0	0	0	0	0
CCN(CC)S(=O)(=O)c1ccc(N2CCOCC2)c(NC(=O)c2ccccc2F)c1	0	0	0	0	0
CCc1[nH]nc2c1C(C1C=CCCC1)C(C#N)=C(N)O2 (configuration not stated)	0	97	0	0	0
COc1nc(N/N=C/c2cc3c(cc2Br)OCO3)nc(N2CCOCC2)n1	0	0	0	0	0
COc1cc(/C=N/NC(=O)c2ccccc2Cl)ccc1Oc1ccc([N+](=O)[O-])cn1	0	0	0	0	0
C=CCN1C=C2C(=O)C(C)(OC(=O)c3ccco3)C(=O)C(C=C)=C2C=C1C1CC1 (configuration not stated)	0	-	0	0	-
Fc1cccc(Cl)c1CNc1ccc(N2CCCC2)cc1	94	0	0	0	0
CC(=O)c1cccc(NC(=O)CCC(=O)c2ccc(F)cc2)c1	0	-	0	0	-
CC(=O)NC(c1ccc(C)cc1)c1cc(Cl)c2cccnc2c1O (configuration not stated)	62.4	-	-83.2	0	-
CC(=O)N1N=C(c2ccc(C)cc2)CC1c1ccc2c(c1)OCO2 (configuration not stated)	0	-	0	0	-
COc1ccc(-c2cc3nc(C)c(CCC(=O)NCc4ccc(F)cc4)c(C)n3n2)c(OC)c1	60	93	0	0	0
CC(C)(C)C(=O)/C(=C/c1ccc(Cl)cc1)n1cncn1	0	-	0	150.3	-
COC(=O)/C=C/c1c(C)nc(NCc2ccccc2)nc1Cl	0	-	0	0	-
O=C(Nc1nc(-c2ccccc2)cs1)C1CCCN(S(=O)(=O)c2ccccc2)C1 (configuration not stated)	61	0	0	0	0
Cc1ccsc1/C=N/NC(=O)Nc1ccccc1	0	0	0	58	0
CC1(C)CN(c2ccccc2)N(C(=O)c2ccc(F)cc2)C1=O	0	0	0	0	0
COc1cc(C(=O)NC(C(=O)Nc2cccc(C(C)=O)c2)C(C)C)cc(OC)c1OC (configuration not stated)	0	0	0	0	0
COc1ccc(Nc2ccc(Cl)nn2)cc1	0	-	0	0	-
O=[N+]([O-])c1ccc2nc(-c3ccncc3)[nH]c2c1	0	-	0	0	-
COc1ccccc1NC(=O)C1=C(C)Nc2nnnn2C1c1cc(Br)ccc1OC (configuration not stated)	0	97	0	0	0
CCCN1CCC(NC(=O)Nc2cc(Cl)ccc2OC)CC1	0	0	0	0	0
COc1ccc(/C=N/Nc2nc(NCc3ccco3)nc(Nc3ccc(OC)cc3)n2)cc1	0	77	0	0	0
CC(/C=N/NC(=O)Cc1cccs1)=C\c1ccccc1	0	0	0	122	0
CCCC1(c2ccccc2)NC(=O)N(CC(=O)Nc2cc(OC)cc(OC)c2)C1=O (configuration not stated)	0	-	0	0	-
COc1ccccc1CNC(=O)c1cc(C(=O)CC(C)C)c[nH]1	0	-	0	0	-
SMILES	T cruzi repl	L major viab	HSF1 inh	HSF1 activator	Hsp70 act
CC(C)OCC(O)CN1CCC(Cc2ccccc2)CC1 (configuration not stated)	0	-	0	0	-
CCOC(=O)c1cn2nc(-c3ccc(OC)cc3)cc2nc1C1CCN(C(=O)OC(C)(C)C)CC1	59	0	0	0	0
CCC(=O)N1CCc2cc(S(=O)(=O)NC(C(=O)NC3CCCc4ccccc43)C(C)C)ccc21 (configuration not stated)	0	0	0	0	0
CCOC(=O)c1nn(-c2ccc(Cl)cc2C)ccc1=O	0	-	0	0	-
Cc1cccc(Cn2cnc3c(sc4nc(C)cc(C)c43)c2=O)c1	0	-	0	0	-
CCCCc1ccc(NS(=O)(=O)c2c(C)n(C)c(=O)n(C)c2=O)cc1	0	-	0	64	-
COc1ccc(-c2csc3nc(-c4cccnc4)nc(N4CCC(C(N)=O)CC4)c23)cc1OC	0	0	0	0	0
Cc1cccc(NC(=O)c2cc3ccccc3oc2=O)c1	0	-	0	0	-
Cc1nc2ccc(Br)cc2c(=O)n1Cc1cccs1	0	-	0	54	-
CC(C)(C)C1CCc2c(sc3nc(SCC(=O)O)nc(N)c23)C1 (configuration not stated)	0	-	0	0	-
CCCc1nnc(SCC(=O)N2CCCC2)n1Cc1ccco1	0	0	0	0	0
O=C(Nc1ccc(-c2nc3ccccc3[nH]2)cc1)c1ccc(N2C(=O)CCC2=O)cc1	0	50	0	0	0
C=CCn1c(SCC(=O)NCC)nc2sc3c(c2c1=O)CCC3	0	-	0	0	-
Cc1ccc(-c2cc(C(=O)NCc3ccc4c(c3)OCO4)[nH]n2)c(O)c1C	?	54	0	0	0
